Sampled rows, rich in hits. Any-hit rate of the full collection: about 4.3%.
Dyrk1A ADPGlo = Dyrk1A (rat) kinase inhibition; actives 0.43% (n = 310,000); Q63470; inhibition, % at 12.5 µM; ADP-Glo luminescence, NFATc1 peptide; in the data active = inhibition above about 50%
ALR inh = inhibitors of human sulfhydryl oxidase ALR; purified ALR, DTT oxidation, H2O2 HRP-luminol luminescence; inhibition, % (no concentration beside the values); P55789; actives 3.8% (n = 290,000);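 active = mean replicate inhibition above about 79%, with every replicate also reaching it, limit read from the data; inconclusive = only one of the two criteria met; inactive = mean below limit and not every replicate reaching it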
Target sequence (P55789 whole entry, looked up): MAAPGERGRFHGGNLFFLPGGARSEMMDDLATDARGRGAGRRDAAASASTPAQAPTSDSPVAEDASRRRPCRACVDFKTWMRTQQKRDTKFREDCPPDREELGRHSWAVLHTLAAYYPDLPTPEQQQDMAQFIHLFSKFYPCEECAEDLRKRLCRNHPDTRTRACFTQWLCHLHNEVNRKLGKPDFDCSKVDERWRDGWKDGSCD
CAL PDZ FP-1 = inhibitors of human CAL PDZ peptide binding; actives 0.92% (n = 300,000); inhibition, % at 24.9 µM; Q9HD26; purified CAL PDZ, TMR-peptide fluorescence polarization, 1 h;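 active = mean inhibition of at least 30% with at least half of replicates also reaching 30%; inconclusive = no clear call, values can overlap the other calls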
Rtt109 Vps75 = blocks Candida albicans Rtt109/Vps75 acetyltransferase activity; Q5AAJ8; purified Rtt109/Vps75, ThioGlo CoA-SH fluorescence, 4 h; inhibition, % at 34.9 µM; actives 0.16% (n = 330,000); AID 540336;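 active = inhibition of at least 50% in every replicate; inconclusive = best replicate reaches 50% inhibition but some replicates fall short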
Target sequence (Q5AAJ8 whole entry, looked up): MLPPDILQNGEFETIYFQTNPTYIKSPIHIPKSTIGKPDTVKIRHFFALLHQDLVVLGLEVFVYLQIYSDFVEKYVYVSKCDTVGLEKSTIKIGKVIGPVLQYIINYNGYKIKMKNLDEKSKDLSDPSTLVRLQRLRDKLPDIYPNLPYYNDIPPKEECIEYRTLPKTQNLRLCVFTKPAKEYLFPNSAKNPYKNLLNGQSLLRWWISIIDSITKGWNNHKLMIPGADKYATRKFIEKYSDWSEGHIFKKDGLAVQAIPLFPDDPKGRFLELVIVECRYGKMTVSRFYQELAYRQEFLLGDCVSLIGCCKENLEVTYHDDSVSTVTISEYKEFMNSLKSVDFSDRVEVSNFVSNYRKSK
CAL PDZ FP-2 = blocks peptide binding to human CAL PDZ domain; purified CAL PDZ, TMR-peptide fluorescence polarization, 1 h; actives 0.02% (n = 330,000); inhibition, % at 20 µM; Q9HD26; AID 504414;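 active = highest replicate inhibition of at least 40%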
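material = purified tagged CAL PDZ domain construct (CerCALP) | buffer or medium = sodium phosphate/NaCl buffer pH 7.4 with TCEP, IgG, Thesit | reagent = TMR-labelled reporter peptide T*-PRC34 bound in PDZ groove | incubation = 1 h room-temperature incubation prior to read | measured by = fluorescence polarization (mP) | evaluation = percent inhibition from loss of millipolarization | control set = unlabelled peptide and DMSO controls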
Hits are given with their value; 0 = inactive; ? = inconclusive; - = not tested or not shown.

SMILES | Dyrk1A ADPGlo | ALR inh | CAL PDZ FP-1 | Rtt109 Vps75 | CAL PDZ FP-2
O=c1cc(O)nc(SCc2ccccc2)n1-c1ccccc1 | 0 | 0 | 0 | 0 | 0
O=C(CSc1ncnc2ccccc12)c1ccco1 | 0 | 99 | 0 | 0 | 0
Cc1c(N=C2NN=C(c3c[nH]c4ccccc34)CS2)c(=O)n(-c2ccccc2)n1C | 0 | - | 0 | 0 | 0
COc1cccc(OCc2cc(/C=N/Nc3ccc(C(=O)O)cc3)ccc2OC)c1 | 0 | ? | 0 | 50.3 | 0
S=C1NC2(CCCCC2)Cc2ccccc21 | 0 | 0 | 0 | 51 | 0
CCOc1ccc(C(C(=O)NCC2CCCO2)N(Cc2cccc(OC)c2)C(=O)c2snc(C(N)=O)c2N)cc1 (centres undefined) | 0 | - | 0 | 0 | 0
Cc1c(Cl)cccc1NC(=S)N(Cc1cccnc1)Cc1ccccc1Cl | 0 | 0 | 0 | 0 | 0
Cc1cccc(NC(=O)CSCc2cc(=O)n3nc(C4CC4)sc3n2)c1 | 0 | 98 | 0 | 0 | 0
CC(C)n1cc(C(=O)N2CCCC(N3CCN(c4cccc(Cl)c4)CC3)C2)cn1 (centres undefined) | 0 | 89.2 | 0 | 0 | 0
CC(=O)N1CCN(C(=S)c2ccc(N(C)C)cc2)CC1 | 0 | 98.3 | 0 | 0 | 0
Cc1ccccc1CNS(=O)(=O)c1c(C(=O)N2CCCC2)c(C)n(C)c1C | 0 | 0 | 0 | 0 | 0
Cc1ccc(S(=O)(=O)NNC(=O)c2ccc(O)cc2)cc1 | - | 96.9 | 0 | 0 | 0
CSc1ncccc1C(=O)Nc1nc(C(C)(C)C)cs1 | 0 | 0 | 0 | 0 | 0
N#Cc1cc(-c2ccccc2)oc1/N=C/c1ccccc1O | 0 | 97.3 | 0 | 0 | 0
COC(=O)CNC(c1ccccc1)c1cc(Br)ccc1N (centres undefined) | 0 | 99.2 | - | 0 | 0
O=C(Nc1ccccc1F)c1ccc(CSc2ccccc2)o1 | 0 | 0 | 0 | 0 | 0
CC(C)(C)S(=O)(=O)/C(C#N)=N/Nc1ccc(Cl)cc1 | 0 | 99 | 0 | 0 | 0
Cc1cc(=O)oc2cc(NC(=O)CN3C(=O)NC(C)(c4ccccc4)C3=O)ccc12 (centres undefined) | 0 | 0 | 0 | 0 | 0
Cc1ccc(C(=O)CSc2nn3c(=O)c(C(C)(C)C)nnc3s2)cc1 | - | 98 | 0 | 0 | 0
CN(C)c1ccc(C(=S)N2CCCCCC2)cc1 | 0 | 98.3 | 0 | 0 | 0
O=C(O)CCCN1C(=O)/C(=C\c2ccco2)SC1=S | 0 | - | 0 | 0 | 0
O/N=C/C1=C(Cl)c2ccccc2CC1 | 0 | 0 | 0 | 0 | 0
Cc1ccc(NC(=O)CSCC(=O)N2CCCc3ccccc32)cc1 | 0 | 0 | 0 | 0 | 0
N#CC1=C(SCC(=O)Nc2ccc(C(=O)O)cc2)NC(=O)CC1c1ccco1 (centres undefined) | 0 | 98 | 0 | 0 | 0
O=C(NCCCN1CCCC1=O)c1ccc(OC(F)(F)F)cc1 | 0 | 0 | 0 | 61 | 0
SMILES | Dyrk1A ADPGlo | ALR inh | CAL PDZ FP-1 | Rtt109 Vps75 | CAL PDZ FP-2
CN(C)CCCNC(=S)Nc1ccc(Oc2ccccc2)cc1 | 0 | 93 | 61 | 0 | 0
COc1ccc(OCc2nc3ccccc3[nH]2)cc1 | 0 | 0 | 0 | 0 | 0
Cn1c(-c2ccc(F)cc2)cnc1NCc1cccc(F)c1 | 0 | - | 0 | - | 0
O=[N+]([O-])c1ccccc1/C=N/NC1=NCCCCC1 | 0 | 0 | 0 | 0 | 0
COc1ccc(NC(=O)CSc2nnc(-c3ccncc3)n2CC2CCCO2)c(OC)c1 (centres undefined) | 0 | 0 | 0 | 0 | 0
COc1cccc(NC(=O)C2C3C=CC(C3)C2C(=O)O)c1 (centres undefined) | 0 | 0 | 0 | 0 | 0
CCN(CC)CCn1c(SCC(=O)NCc2ccccc2)nc2c(sc3ccccc32)c1=O | 0 | 96.5 | 0 | 0 | -
Cc1ccc(S(=O)(=O)c2ccc(Cl)cc2)cc1S(=O)(=O)NC(C)C(=O)O (centres undefined) | 0 | 0 | 0 | 0 | 0
C=CCn1c(SCC(=O)N2CCc3ccccc3C2)nc2sc(C)cc2c1=O | 0 | 0 | 0 | 0 | 0
COc1ccc(C(=O)CSc2n[nH]c(C)n2)cc1[N+](=O)[O-] | 0 | 82 | 0 | 0 | 0
Cc1cn([C@H](C(=O)NCCCCCCCCCCC(=O)N2CCN(C(=O)OC(C)(C)C)CC2)[C@@H](C)O)nn1 | 0 | 0 | 0 | 0 | 0
NS(=O)(=O)c1ccc(-c2ccc(/C=N/Nc3ccc(C(=O)O)cc3)o2)cc1 | 0 | 0 | 0 | 0 | 0
COC(=O)c1[nH]c2cc(OC)c(OC)cc2c1/C=N/Nc1ccccc1 | 0 | 0 | 0 | - | 0
Cc1ccc(-c2csc(NC(=O)CN3CC(C)OC(C)C3)n2)cc1 (centres undefined) | 0 | 98 | 0 | 0 | 0
O=C(c1ccc(Br)o1)N1CCN=C1SCc1cccnc1 | 0 | 99.7 | 0 | 0 | 0
CCOc1ccc(N2C(=O)C(Cl)=C(N3CCOCC3)C2=O)cc1 | 0 | 0 | 0 | 116 | 0
CCOC(=O)/C(=N\Nc1cc(Cl)ccc1Cl)N1CCOCC1 | 0 | 97.6 | 0 | 0 | 0
Cc1cc(CNC(=S)Nc2ccc(S(=O)(=O)Nc3ncccn3)cc2)nn1C | 0 | 0 | 0 | 0 | 0
Cc1ccc(C(=O)NC(=S)NNC(=O)CCN2CCOCC2)cc1 | 0 | 98.3 | 0 | 0 | 0
Oc1ccccc1-n1c(-c2ccccc2)ccc1-c1ccccc1 | 0 | 0 | 0 | 0 | 0
Cn1cc(C(=O)N/N=C/C2=C(N3CCOCC3)C(=C\c3ccccc3)/CC2)ccc1=O | 0 | 88.7 | 0 | 0 | 0
O=C(COC(=O)/C=C/c1cccc(Br)c1)NCCc1ccccc1 | 0 | 0 | 0 | 0 | 0
O=[N+]([O-])/C(C(Cl)=C(Cl)Cl)=C(\Nc1ccc(F)cc1)n1cncn1 | - | 96.1 | - | - | -
COc1cc(-c2nnc(SCC(=O)OC3CCCCC3)o2)cc(OC)c1OC | 0 | 0 | 0 | 58.5 | 0
N/N=C/C(=N\Nc1ccc(Cl)cc1)C(=O)c1ccncc1 | 0 | 0 | 0 | 0 | 0
SMILES | Dyrk1A ADPGlo | ALR inh | CAL PDZ FP-1 | Rtt109 Vps75 | CAL PDZ FP-2
CCOC(=O)C(=NCCCN1CCOCC1)NNc1cccc(C(F)(F)F)c1 | 0 | 98 | - | 0 | 0
Cc1ccc2[nH]cc(/C=C/c3cc[n+](C)cc3)c2c1 | 0 | 98 | 0 | 0 | 0
CC(=O)c1ccc(S(=O)(=O)N2CCNC(=O)C2)cc1 | - | 97 | 0 | 0 | 0
O=c1nc(SCc2cccc(C(F)(F)F)c2)nc2ccccn12 | 0 | 0 | 0 | 0 | 0
COC(=O)C1=C(C)Nc2ccc(C)cc2S1 | 0 | 98 | - | 0 | 0
COc1ccc(CN2CCCC(C(=O)Nc3cccc(-n4cccn4)c3)C2)c(F)c1 (centres undefined) | 0 | 0 | 0 | 0 | 0
O=C1C=C(/C=C/C2C=CC=CC2)C[C@@H](c2ccc(Cl)cc2)C1 (some centres undefined) | 0 | 0 | 0 | 0 | 0
O=C(O)CCc1ccc(-c2cccs2)n1NC(=O)c1ccc(O)cc1 | 0 | 0 | 0 | 0 | 0
Cc1ccc(-c2nc(CSCC(=O)NCCCN3CCOCC3)c(C)o2)cc1 | 0 | 97 | 0 | 0 | 0
COc1ccc(-c2nc(CS(=O)CC(=O)NCCCN3CC(C)CC(C)C3)c(C)o2)cc1OC (centres undefined) | 0 | 98 | 0 | 0 | 0
CCCCC(=O)Nc1ccc2c(c1)nc1n2CCSC1 | 0 | 98.9 | 0 | 0 | 0
C=CCc1cc(/C=C/c2nc(O)c([N+](=O)[O-])c(=O)[nH]2)cc(OC)c1O | 0 | 82 | 0 | 0 | 0
Fc1cc(F)cc(Nc2nc(Cl)nc(NC3CCCC3)n2)c1 | 0 | 0 | 0 | 0 | 0
